Assay outcomes deposited in PubChem BioAssay by Sanford-Burnham Center for Chemical Genomics.
In the library only some 3% were active in any assay of this set; here they are far more common.
SENP6 block = SENP6 protease inhibitors, primary screen, biochemical, luminescence, uHTS | Recombinant SENP6 catalytic domain, aminoluciferin luminescence | Sentrin-specific protease 6 (Homo sapiens), Q9GZR1 | hit rate 1.8% among 330,000 | inhibition, % at 10 µM | AID 2599, 2010;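 active = inhibition above about 50% at the single tested dose, limit read from the data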
UBC13 inh = UBC13 polyubiquitin chain formation inhibitors, primary screen, biochemical, TR-FRET, uHTS; Ubiquitin-conjugating enzyme E2 N (Homo sapiens), P61088; inhibition, % at 20 µM; hit rate 0.47% among 330,000; in the data active = inhibition above about 45%, passing the limit was not always enough
SENP7 inh = SENP7 protease inhibitors, primary screen, biochemical, luminescence, uHTS. Sentrin-specific protease 7 (Homo sapiens), Q9BQF6. recombinant SENP7, Z-RLRGG-aminoluciferin luminescence, 40 min. inhibition, % at 5 µM. hit rate 1.5% among 330,000. AID 434973, 2010;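 active = inhibition above about 50% at the single test dose, limit read from the data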
SENP8 block-1 = human SENP8 protease inhibitors, primary screen, biochemical, fluorescence, Nedd8 protein substrate, uHTS; hit rate 0.64% among 360,000; inhibition, % at 20 µM; AID 602440, 2012; recombinant SENP8; Sentrin-specific protease 8 (Homo sapiens), Q96LD8; in the data active = inhibition mostly above about 40%, no sharp cut-off; inactive = mostly below about 27%
SENP8 block-2 = SENP8 protease inhibitors, primary screen, biochemical, luminescence; Sentrin-specific protease 8 (Homo sapiens), Q96LD8; purified SENP8, Z-RLRGG-aminoluciferin cleavage; inhibition, % at 10 µM; hit rate 1.2% among 330,000; AID 2540, 2010; in the data active = inhibition above about 50%
Apaf1 inhib = inhibitors of human Apaf-1 apoptosome, primary screen, biochemical, DEVD-Rh110 fluorescence, uHTS | Apoptotic protease-activating factor 1 (Homo sapiens), O14727 | reconstituted apoptosome caspase-3 activity | inhibition, % at 20 µM | hit rate 0.71% among 330,000 | AID 489030, 2010; active = inhibition of at least 40% at 20 µM
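Material: reconstituted apoptosome with Apaf-1, cytochrome c, caspase-9, procaspase-3, dATP. Technique: Rh110 fluorescence intensity. Buffer or medium: pH 7.5 Hepes buffer with CHAPS, BSA, DTT. Times: 30 min plus 50 min, RT.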
SENP8 conf = SENP8 protease inhibitors, retest, confirmation, biochemical, luminescence, single concentration; shares compounds with SENP7 inh; Recombinant SENP8, Z-RLRGG-aminoluciferin luminescence, 60 min; inhibition, % at 12.5 µM; hit rate 40% among 6,200; AID 488912, 2010;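 active = mean inhibition across replicates above about 50%, limit read from the data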
SENP6 conf = SENP6 protease inhibitors, confirmation, biochemical, luminescence, single concentration; shares compounds with SENP7 inh; recombinant SENP6, Z-RLRGG-aminoluciferin luminescence; inhibition, % at 12.5 µM; hit rate 58% among 6,200
SENP7 confirm = SENP7 protease inhibitors, retest, confirmation, biochemical, luminescence, single concentration. shares compounds with SENP7 inh. recombinant SENP7, Z-RLRGG-aminoluciferin luminescence, 40 min. inhibition, % at 12.5 µM. hit rate 69% among 6,200. AID 488917, 2010
Casp3 SENP sel = caspase-3 protease inhibitors, confirmation, selectivity assay for SENP inhibitor project, biochemical, single concentration; inhibition, % at 12.5 µM; hit rate 60% among 6,200; shares compounds with SENP7 inh; purified caspase-3, Z-DEVD-aminoluciferin luminescence, 60 min; AID 488918, 2010;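 active = mean inhibition above about 50%, limit read from the data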
Luc interf = luminescence interference (SENP counter-screen); shares compounds with SENP7 inh; Pre-incubated SENP8/Z-RLRGG-aminoluciferin, luciferase luminescence interference; inhibition, % at 12.5 µM; hit rate 39% among 6,200;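 active = mean inhibition above about 50% when retested at one dose, limit read from the data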
Numbers stand for hits; . = inactive; / = no result given.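 Rule for the calls, unless noted: active = mean inhibition above about 50% in the one-dose retest (limit read from the data); inactive = the rest.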

SMILES	SENP6 block	UBC13 inh	SENP7 inh	SENP8 block-1	SENP8 block-2	Apaf1 inhib	SENP8 conf	SENP6 conf	SENP7 confirm	Casp3 SENP sel	Luc interf
O=C(Nc1ccc(Cl)c(Cl)c1)c1ccc2c(c1)OCO2	80	.	72	.	77	.	.	77	96	65	.
NC(=O)c1ccccc1NC(=O)/C=C/c1c(Cl)cccc1Cl	52.5	.	.	.	.	.	.	.	86.0	.	.
CCOC(=O)c1ccc(NC(=O)c2ccccc2C)cc1	70.2	.	65.5	.	57.8	.	69.3	59.4	87.4	54.2	54.7
COc1ccc(NC(=S)N2CCCCCC2)cc1OC	.	.	.	.	.	.	/	/	/	/	/
Cc1cc(N2CCCCC2)n2ncc(-c3ccccc3)c2n1	50	.	53	.	.	.	.	.	75	.	.
Cn1c(C(=O)Nc2ccc3c(c2)OCCO3)cc2sccc21	74	.	79	.	70	.	86	85	97	70	74
COc1ccccc1NC(=O)Nc1ccc(-n2ccc(C(F)(F)F)n2)cc1	80.1	.	82.3	.	73.2	.	76.1	82.5	92.8	.	69.1
O=C(COc1ccc(Cl)cc1)Nc1cccc(-c2ccc(N3CCOCC3)nn2)c1	54.3	.	68.2	.	.	.	.	.	.	.	.
c1ccc(-c2ccc3sccc3n2)cc1	83	.	85	.	75	.	.	78	94	79	57
C/C(=N\N=C(/C)c1cccc(N)c1)c1cccc(N)c1	.	.	.	.	.	.	/	/	/	/	/
CCC1CCc2sc(C(=O)NCc3ccccn3)cc2C1 (centres undefined)	.	.	.	.	.	.	/	/	/	/	/
Cc1ccccc1-c1cc(C(=O)NCc2ccc3c(c2)OCO3)nn1CC1CC(c2cccc([N+](=O)[O-])c2)=NO1 (centres undefined)	.	.	.	.	.	.	/	/	/	/	/
COc1cc(CN2CCC(C(=O)NCCC(C)C)CC2)ccc1OCc1ccccc1	.	.	.	.	.	.	/	/	/	/	/
COc1ccc2[nH]c(-c3ccccc3)cc2c1	92	.	90	.	86	.	.	89	99	61	.
Fc1ccccc1CSc1nnc(-c2ccccc2)o1	54	.	.	.	.	.	.	.	63	.	.
CC(=O)c1ccc(N(C)C)c2c(N(C)C)cccc12	.	.	.	.	.	.	/	/	/	/	/
O=C1/C(=C/c2ccc([N+](=O)[O-])cc2)Oc2cc(O)ccc21	69.6	.	62.5	.	56.8	.	.	.	51.0	.	53.4
COc1ccc(C(=O)NC2CCCc3c2cnn3-c2cccc(C)c2C)o1 (centres undefined)	.	.	.	.	.	.	/	/	/	/	/
CC(NC(=O)CNC(=O)C1CCCCC1)c1ccc(S(N)(=O)=O)cc1 (centres undefined)	.	.	.	.	.	.	/	/	/	/	/
COc1cc(C(=O)NCC(c2cccs2)N2CCOCC2)ccc1OCc1ccccc1 (centres undefined)	/	/	/	.	/	/	/	/	/	/	/
CCCn1c(N)c(N(CCOC)C(=O)/C=C/c2cccc(Cl)c2)c(=O)[nH]c1=O	.	.	.	.	.	.	/	/	/	/	/
COc1ccccc1C(=O)Nc1cccc(NC(C)=O)c1	.	.	.	.	.	.	/	/	/	/	/
